Active and inactive are the calls of the source. No cut-off for these calls is given here.
What was measured:
[1] = biological target: T1, Tyrosine-protein phosphatase non-receptor type 1 (Homo sapiens, UniProt P18031); assay: In vitro inhibitory activity against recombinant human protein-tyrosine phosphatase 1B (PTP1B) using fluorescein diphosphate (FDP) as a substrate; conditions: read-out: IC50
T1 sequence (P18031 whole entry): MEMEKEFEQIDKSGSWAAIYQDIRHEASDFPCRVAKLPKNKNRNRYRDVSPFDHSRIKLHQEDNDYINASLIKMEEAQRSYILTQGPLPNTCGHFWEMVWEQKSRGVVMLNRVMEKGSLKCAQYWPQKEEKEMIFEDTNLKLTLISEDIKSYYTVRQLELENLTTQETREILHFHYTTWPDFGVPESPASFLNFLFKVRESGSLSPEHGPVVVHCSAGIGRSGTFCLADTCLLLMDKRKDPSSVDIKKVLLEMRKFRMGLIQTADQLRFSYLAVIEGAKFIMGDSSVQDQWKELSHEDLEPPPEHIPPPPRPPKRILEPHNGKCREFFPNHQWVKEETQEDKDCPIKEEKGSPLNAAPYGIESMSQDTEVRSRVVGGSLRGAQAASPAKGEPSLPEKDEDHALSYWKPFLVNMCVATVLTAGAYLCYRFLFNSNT
Procedure, shortened: (§1)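 Recombinant human PTP1B enzyme, fluorescein diphosphate (FDP) as substrate. Enzyme activity was followed by fluorescence measurement. IC50 values were obtained by direct regression curve analysis.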

[2] = biological target: T1, Tyrosine-protein phosphatase non-receptor type 1; assay: In vitro inhibitory activity against recombinant human protein-tyrosine phosphatase 1B (PTP1B) using fluorescein diphosphate (FDP) as a substrate; Not active; procedure, shortened: as §1
[3] = biological target: T1, Tyrosine-protein phosphatase non-receptor type 1; assay: Inhibition of human Protein-tyrosine phosphatase 1B (PTP1B) using fluorescein diphosphate (FDP); procedure, shortened: as §1
Mus musculus = assay: In vivo test to determine the ability to reduce plasma glucose levels in ob/ob mice at oral dose of 25 mg/kg/day for 5 days; Active; format: functional, organism-based
[4] = biological target: T2, Receptor-type tyrosine-protein phosphatase C (Homo sapiens, UniProt P08575); assay: In vitro inhibitory activity against recombinant human CD45 using fluorescein diphosphate (FDP) as a substrate
T2 sequence (P08575 whole entry): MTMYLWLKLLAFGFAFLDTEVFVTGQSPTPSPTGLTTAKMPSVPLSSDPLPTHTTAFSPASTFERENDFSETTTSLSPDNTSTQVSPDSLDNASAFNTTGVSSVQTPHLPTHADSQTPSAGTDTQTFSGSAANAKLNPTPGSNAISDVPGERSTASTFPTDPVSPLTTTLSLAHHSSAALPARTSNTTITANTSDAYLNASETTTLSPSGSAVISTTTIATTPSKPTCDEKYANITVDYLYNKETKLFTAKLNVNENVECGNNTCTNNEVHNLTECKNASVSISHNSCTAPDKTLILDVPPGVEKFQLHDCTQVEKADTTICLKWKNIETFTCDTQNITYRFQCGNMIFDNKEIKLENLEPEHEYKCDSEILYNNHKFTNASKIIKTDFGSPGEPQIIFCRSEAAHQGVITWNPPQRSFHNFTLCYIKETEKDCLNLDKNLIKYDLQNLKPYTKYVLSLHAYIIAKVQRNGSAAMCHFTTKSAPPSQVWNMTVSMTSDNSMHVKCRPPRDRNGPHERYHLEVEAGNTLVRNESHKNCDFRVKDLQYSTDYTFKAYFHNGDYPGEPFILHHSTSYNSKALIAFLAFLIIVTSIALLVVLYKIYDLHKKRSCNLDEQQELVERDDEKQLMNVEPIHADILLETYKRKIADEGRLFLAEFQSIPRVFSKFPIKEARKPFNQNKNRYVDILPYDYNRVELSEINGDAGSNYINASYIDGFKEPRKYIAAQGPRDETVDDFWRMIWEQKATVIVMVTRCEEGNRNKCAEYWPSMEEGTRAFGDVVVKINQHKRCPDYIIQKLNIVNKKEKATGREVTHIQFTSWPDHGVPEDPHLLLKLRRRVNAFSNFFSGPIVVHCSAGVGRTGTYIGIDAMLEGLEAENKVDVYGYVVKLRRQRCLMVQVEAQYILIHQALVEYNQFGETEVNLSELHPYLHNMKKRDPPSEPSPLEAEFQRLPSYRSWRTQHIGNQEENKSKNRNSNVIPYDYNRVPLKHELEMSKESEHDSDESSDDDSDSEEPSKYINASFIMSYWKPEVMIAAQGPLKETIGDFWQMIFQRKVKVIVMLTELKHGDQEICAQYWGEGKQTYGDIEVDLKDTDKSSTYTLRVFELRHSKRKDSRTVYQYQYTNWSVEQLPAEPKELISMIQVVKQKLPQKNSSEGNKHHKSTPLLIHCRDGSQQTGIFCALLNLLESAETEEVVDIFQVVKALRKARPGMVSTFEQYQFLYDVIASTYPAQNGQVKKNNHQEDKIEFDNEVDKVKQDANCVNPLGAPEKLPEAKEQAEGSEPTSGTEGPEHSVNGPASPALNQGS

[5] = biological target: T3, M-phase inducer phosphatase 2 (Homo sapiens, UniProt P30305); assay: In vitro inhibitory activity against recombinant human Cdc25B using fluorescein diphosphate (FDP) as a substrate
T3 sequence (P30305 whole entry): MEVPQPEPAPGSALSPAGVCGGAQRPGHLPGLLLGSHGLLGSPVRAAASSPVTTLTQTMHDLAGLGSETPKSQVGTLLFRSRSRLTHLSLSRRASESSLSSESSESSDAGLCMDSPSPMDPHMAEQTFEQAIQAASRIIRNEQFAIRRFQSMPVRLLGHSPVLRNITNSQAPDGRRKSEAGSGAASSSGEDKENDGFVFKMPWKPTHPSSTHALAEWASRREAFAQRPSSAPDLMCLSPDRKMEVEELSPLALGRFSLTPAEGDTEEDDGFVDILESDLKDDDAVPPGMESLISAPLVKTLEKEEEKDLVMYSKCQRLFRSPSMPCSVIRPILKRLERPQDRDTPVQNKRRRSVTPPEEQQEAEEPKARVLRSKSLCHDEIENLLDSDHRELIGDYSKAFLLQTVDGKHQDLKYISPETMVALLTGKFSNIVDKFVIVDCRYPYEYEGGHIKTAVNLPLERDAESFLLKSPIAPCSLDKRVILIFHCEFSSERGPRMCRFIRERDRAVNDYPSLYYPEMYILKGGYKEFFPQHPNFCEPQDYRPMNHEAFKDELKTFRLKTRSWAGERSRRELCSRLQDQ

[6] = biological target: Receptor-type tyrosine-protein phosphatase F (Homo sapiens, UniProt P10586); assay: In vitro inhibitory activity against recombinant human LAR using fluorescein diphosphate (FDP) as a substrate
Chain of Receptor-type tyrosine-protein phosphatase F (P10586 whole entry): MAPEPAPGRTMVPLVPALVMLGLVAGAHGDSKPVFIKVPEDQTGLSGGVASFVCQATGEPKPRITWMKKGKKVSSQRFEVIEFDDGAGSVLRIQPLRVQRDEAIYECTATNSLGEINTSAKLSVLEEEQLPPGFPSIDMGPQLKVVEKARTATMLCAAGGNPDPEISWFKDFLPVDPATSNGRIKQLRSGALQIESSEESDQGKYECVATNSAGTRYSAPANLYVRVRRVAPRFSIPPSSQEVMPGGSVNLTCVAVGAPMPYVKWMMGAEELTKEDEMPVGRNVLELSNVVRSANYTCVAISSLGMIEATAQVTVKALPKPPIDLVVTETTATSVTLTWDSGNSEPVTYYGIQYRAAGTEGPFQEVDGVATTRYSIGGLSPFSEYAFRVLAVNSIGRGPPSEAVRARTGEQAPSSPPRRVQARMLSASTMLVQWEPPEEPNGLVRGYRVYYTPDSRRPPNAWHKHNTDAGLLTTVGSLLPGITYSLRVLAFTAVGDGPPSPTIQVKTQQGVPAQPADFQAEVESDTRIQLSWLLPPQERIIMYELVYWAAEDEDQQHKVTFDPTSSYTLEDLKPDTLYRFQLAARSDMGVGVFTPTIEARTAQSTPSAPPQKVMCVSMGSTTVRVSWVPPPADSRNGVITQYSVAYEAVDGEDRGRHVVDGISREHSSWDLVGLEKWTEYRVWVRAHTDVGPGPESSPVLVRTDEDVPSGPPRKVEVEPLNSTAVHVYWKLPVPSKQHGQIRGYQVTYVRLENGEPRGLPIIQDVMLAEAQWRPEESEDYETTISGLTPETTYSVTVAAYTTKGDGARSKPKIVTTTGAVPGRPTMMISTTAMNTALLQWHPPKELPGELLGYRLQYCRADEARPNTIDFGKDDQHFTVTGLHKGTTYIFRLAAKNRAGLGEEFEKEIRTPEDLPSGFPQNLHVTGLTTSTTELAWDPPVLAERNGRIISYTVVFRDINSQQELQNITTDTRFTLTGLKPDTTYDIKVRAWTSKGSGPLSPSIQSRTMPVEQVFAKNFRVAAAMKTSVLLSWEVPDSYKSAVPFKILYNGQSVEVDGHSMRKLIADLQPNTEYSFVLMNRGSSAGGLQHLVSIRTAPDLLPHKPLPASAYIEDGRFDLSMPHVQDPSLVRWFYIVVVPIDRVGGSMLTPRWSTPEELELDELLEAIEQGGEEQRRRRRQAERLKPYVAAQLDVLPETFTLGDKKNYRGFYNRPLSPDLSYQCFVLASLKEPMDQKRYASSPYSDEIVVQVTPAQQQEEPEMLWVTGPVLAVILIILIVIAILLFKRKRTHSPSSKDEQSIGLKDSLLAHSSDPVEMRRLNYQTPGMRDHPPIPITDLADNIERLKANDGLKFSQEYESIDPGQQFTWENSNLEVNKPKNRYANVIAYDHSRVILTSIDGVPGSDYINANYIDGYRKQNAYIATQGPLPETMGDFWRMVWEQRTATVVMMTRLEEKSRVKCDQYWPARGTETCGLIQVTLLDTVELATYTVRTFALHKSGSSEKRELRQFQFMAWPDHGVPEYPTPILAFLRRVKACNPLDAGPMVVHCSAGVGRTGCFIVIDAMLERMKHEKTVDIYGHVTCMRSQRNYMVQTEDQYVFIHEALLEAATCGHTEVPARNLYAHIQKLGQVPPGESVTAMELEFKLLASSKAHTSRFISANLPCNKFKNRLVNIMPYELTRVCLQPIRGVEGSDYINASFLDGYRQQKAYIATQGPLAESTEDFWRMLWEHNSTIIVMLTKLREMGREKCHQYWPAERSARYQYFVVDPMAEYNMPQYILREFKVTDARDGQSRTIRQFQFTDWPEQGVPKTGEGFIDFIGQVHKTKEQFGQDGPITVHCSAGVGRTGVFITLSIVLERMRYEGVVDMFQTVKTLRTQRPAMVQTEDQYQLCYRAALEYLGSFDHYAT

[7] = In vitro inhibitory activity against recombinant human PPI using fluorescein diphosphate (FDP) as a substrate
[8] = In vitro inhibitory activity against recombinant […] Yop using fluorescein diphosphate (FDP) as a substrate

Compound | IC50 [1] [µM] | IC50 [3] [nM] | further results
CCCCC1=CC(=O)C(=O)c2ccccc21 | – | – | IC50 [2]: Not Active
COC(=O)CCc1ccc2c(c1)C(c1ccccc1)=CC(=O)C2=O | – | 330 | –
CCOC(=O)CCC1=C(c2ccccc2)c2ccccc2C(=O)C1=O | – | 430 | –
CC(C)(C)OC(=O)COc1ccc(CC2=C(c3ccccc3)c3ccccc3C(=O)C2=O)cc1 | – | 1480 | –
COC(=O)CCc1ccc2c(c1)C(n1ccc3ccccc31)=CC(=O)C2=O | – | 920 | –
O=C1C=C(OCCCO)c2ccccc2C1=O | 36.5 | – | –
O=C(O)COc1ccc(CC2=C(c3ccccc3)c3ccccc3C(=O)C2=O)cc1 | – | 1540 | –
O=C(O)COc1ccc(CC2=C(n3ccc4ccccc43)c3ccccc3C(=O)C2=O)cc1 | – | 1010 | –
COC(=O)C(Cc1ccccc1)Oc1ccc2c(c1)C(=O)C(=O)C=C2c1ccccc1 (stereo not drawn) | 2.54 | – | –
CC(C)(C)OC(=O)COc1ccc(CC2=C(n3ccc4ccccc43)c3ccccc3C(=O)C2=O)cc1 | – | 650 | Reduction (Mus musculus): Active
O=C1C=C(n2ccc3ccccc32)c2ccc(OC(Cc3ccccc3)C(=O)O)cc2C1=O (stereo not drawn) | 2.07 | – | –
CCCCCCC1=CC(=O)C(=O)c2ccccc21 | 3.3 | – | –
O=C1C=Cc2ccccc2C1=O [1,2-NAPHTHOQUINONE] | – | 24600 | –
COC(=O)CCC1=C(c2ccccc2)c2cc(CCC(=O)OC)ccc2C(=O)C1=O | – | 680 | –
CC(C)(C)c1cc(C2=CC(=O)C(=O)c3ccccc32)cc(C(C)(C)C)c1O | 5.73 | – | –
NC1=CC(=O)C(=O)c2ccccc21 [4-AMINO-[1,2]NAPHTHOQUINONE] | 24.6 | – | –
O=C1C=C(C2CCCC2)c2ccccc2C1=O | 4.2 | – | –
COC1=CC(=O)C(=O)c2ccccc21 | 29.1 | – | –

Now from value to compound, other results behind:

IC50 [1] [µM] | IC50 [3] [nM] | Compound | further results
0.44 | – | O=C1C=C(c2ccc(O)cc2)c2ccccc2C1=O | –
1.6 | – | O=C1C=C(c2ccccc2O)c2ccccc2C1=O | –
2.04 | – | COc1ccc2c(c1)C(=O)C(=O)C=C2c1ccccc1 | –
1.42 | – | O=C1C=C(Cc2ccccc2)c2ccccc2C1=O | –
5.24 | – | COc1ccc(C2=CC(=O)C(=O)c3ccccc32)cc1 | –
5.05 | – | O=C1C=C(c2cc(Cl)ccc2Cl)c2ccccc2C1=O | –
5.4 | – | O=C1C=C(c2ccc(-c3ccccc3)cc2)c2ccccc2C1=O | –
1.17 | – | O=C1C=C(c2ccccc2[N+](=O)[O-])c2ccccc2C1=O | –
1.13 | – | O=C1C=C(c2c[nH]c3ccccc23)c2ccccc2C1=O | IC50 [4]: 3.07 µM; IC50 [5]: 1950 nM; IC50 [6]: 10.2 µM; IC50 [7]: 3.19 µM; IC50 [8]: 25.6 µM

Source: ChEMBL document CHEMBL1135185, “Synthesis and PTP1B inhibition of 1,2-naphthoquinone derivatives as potent anti-diabetic agents” (Bioorg Med Chem Lett, 2002)
